Measured values from ChEMBL document CHEMBL2401669, “Discovery and structure-activity relationships of ent-Kaurene diterpenoids as potent and selective 11β-HSD1 inhibitors: potential impact in diabetes” (Eur J Med Chem, 2013).

Experiments:
[1] = species on record: Mus musculus; test: Selectivity ratio of IC50 for mouse 11beta-HSD2 to IC50 for mouse 11beta-HSD1
In short: (§1)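 Ratio of 11β-HSD2 IC50 to 11β-HSD1 IC50 for the same species (mouse or human). Both IC50s come from microsome-based scintillation proximity assays, averaged over at least two independent experiments with at least duplicate wells per concentration. Only compounds exceeding 50% inhibition in the primary screen were evaluated.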

[2] = molecular target: 11-beta-hydroxysteroid dehydrogenase 1 (Mus musculus, UniProt P50172); test: Inhibition of mouse 11beta-HSD1 expressed in HEK293 cell microsomes assessed as inhibition of [3H]cortisone conversion to [3H]cortisol by scintillation proximity assay; design: species or system Microsome
In short: (§2)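 Enzyme source: microsomal fraction from HEK-293 cells stably transfected with 11β-HSD1 (human or mouse), incubated with NADPH and [3H]cortisone. The [3H]cortisol product is captured by a monoclonal antibody on protein A-coated SPA beads. IC50 is averaged over at least two independent experiments, at least duplicate per concentration.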

[3] = molecular target: T1, 11-beta-hydroxysteroid dehydrogenase type 2 (Mus musculus, UniProt P51661); test: Inhibition of mouse 11beta-HSD2
T1 sequence (P51661 whole entry): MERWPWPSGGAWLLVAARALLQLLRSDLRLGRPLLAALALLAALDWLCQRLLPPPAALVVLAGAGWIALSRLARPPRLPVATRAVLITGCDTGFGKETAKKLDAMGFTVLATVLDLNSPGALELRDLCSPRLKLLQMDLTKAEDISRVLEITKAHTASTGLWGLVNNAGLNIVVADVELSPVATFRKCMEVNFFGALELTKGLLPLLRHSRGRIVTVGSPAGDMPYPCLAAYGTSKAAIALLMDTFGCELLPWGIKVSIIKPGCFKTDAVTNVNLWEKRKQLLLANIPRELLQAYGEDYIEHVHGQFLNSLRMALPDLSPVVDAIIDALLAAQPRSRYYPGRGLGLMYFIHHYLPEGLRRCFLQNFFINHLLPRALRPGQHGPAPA
In short: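 Scintillation proximity assay using microsomes containing mouse 11β-HSD2. IC50 is averaged over at least two independent experiments, with at least two replicates per concentration.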

[4] = molecular target: T2, 11-beta-hydroxysteroid dehydrogenase 1 (Homo sapiens, UniProt P28845); test: Inhibition of human 11beta-HSD1 expressed in HEK293 cell microsomes assessed as inhibition of [3H]cortisone conversion to [3H]cortisol by scintillation proximity assay; design: species or system Microsome; in short: as §2
[5] = molecular target: 11-beta-hydroxysteroid dehydrogenase 1 (Mus musculus) (UniProt P50172); test: Inhibition of mouse 11beta-HSD1 expressed in HEK293 cell microsomes assessed as inhibition of [3H]cortisone conversion to [3H]cortisol at 1 uM by scintillation proximity assay; conditions: Microsome
In short: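 Primary single-concentration screen in the SPA. Mouse 11β-HSD1 HEK-293 stable-transfectant microsomes are incubated with NADPH and [3H]cortisone, and [3H]cortisol is captured by antibody-coupled protein A SPA beads. Inhibitory ratio is the average of two determinations, with deviation from the average of 10% of the average value.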

[6] = species on record: Homo sapiens; test: selectivity ratio of IC50 for human 11beta-HSD2 to IC50 for human 11beta-HSD1; in short: as §1
[7] = molecular target: T3, 11-beta-hydroxysteroid dehydrogenase type 2 (Homo sapiens, UniProt P80365); test: Inhibition of human 11beta-HSD2
T3 sequence (P80365 whole entry): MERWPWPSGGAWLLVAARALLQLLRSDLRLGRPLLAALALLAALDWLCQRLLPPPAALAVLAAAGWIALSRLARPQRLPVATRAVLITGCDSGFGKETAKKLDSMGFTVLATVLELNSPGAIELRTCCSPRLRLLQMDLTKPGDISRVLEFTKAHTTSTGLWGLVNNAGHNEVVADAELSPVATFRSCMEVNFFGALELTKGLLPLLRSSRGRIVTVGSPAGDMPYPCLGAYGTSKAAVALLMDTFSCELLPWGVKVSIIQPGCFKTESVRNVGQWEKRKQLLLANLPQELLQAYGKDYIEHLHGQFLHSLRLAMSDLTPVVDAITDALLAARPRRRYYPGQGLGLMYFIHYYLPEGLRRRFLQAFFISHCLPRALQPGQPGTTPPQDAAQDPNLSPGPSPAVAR

[8] = molecular target: T2, 11-beta-hydroxysteroid dehydrogenase 1; test: Inhibition of human 11beta-HSD1
In short: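 Scintillation proximity assay on microsomes from HEK-293 cells stably transfected with human 11β-HSD1. Microsomes were incubated with NADPH and [3H]cortisone. The [3H]cortisol formed was captured by a monoclonal antibody on protein A-coated SPA beads. Compounds were first screened at […]; those giving over 50% inhibition went on to full IC50 determination. Each value comes from at least two independent experiments, with duplicates or more at each concentration.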

[9] = molecular target: 11-beta-hydroxysteroid dehydrogenase 1 (Rattus norvegicus, UniProt P16232); test: Inhibition of rat 11beta-HSD1
Chain of 11-beta-hydroxysteroid dehydrogenase 1 (Rattus norvegicus, UniProt P16232) (P16232 whole entry): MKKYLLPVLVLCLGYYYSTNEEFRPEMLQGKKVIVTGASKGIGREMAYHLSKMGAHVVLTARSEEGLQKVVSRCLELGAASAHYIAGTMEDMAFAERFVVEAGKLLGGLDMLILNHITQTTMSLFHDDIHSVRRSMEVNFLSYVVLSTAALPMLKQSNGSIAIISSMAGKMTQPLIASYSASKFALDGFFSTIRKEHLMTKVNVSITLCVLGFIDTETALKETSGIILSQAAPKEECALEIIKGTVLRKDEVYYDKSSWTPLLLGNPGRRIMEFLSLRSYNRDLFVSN

Chain of 11-beta-hydroxysteroid dehydrogenase 1 (Mus musculus, UniProt P50172) (P50172 whole entry): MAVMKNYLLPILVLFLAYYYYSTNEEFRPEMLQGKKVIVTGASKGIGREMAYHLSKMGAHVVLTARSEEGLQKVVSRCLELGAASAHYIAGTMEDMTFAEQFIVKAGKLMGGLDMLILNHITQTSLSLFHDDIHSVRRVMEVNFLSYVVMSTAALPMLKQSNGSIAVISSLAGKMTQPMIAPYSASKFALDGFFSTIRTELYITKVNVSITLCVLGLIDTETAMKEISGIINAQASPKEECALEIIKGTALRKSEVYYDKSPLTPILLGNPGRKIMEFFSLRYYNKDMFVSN
Chain of 11-beta-hydroxysteroid dehydrogenase 1 (Mus musculus) (P50172 whole entry, looked up): as the sequence (P50172 whole entry) above
T2 sequence (P28845 whole entry): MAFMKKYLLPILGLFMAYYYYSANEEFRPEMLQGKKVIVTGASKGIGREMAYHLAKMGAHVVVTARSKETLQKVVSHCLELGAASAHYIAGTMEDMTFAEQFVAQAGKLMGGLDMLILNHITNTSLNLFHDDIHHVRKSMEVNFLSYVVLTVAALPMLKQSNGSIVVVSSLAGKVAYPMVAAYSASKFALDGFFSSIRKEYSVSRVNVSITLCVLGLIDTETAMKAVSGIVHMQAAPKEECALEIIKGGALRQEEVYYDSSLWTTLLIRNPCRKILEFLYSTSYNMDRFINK

Row | Ratio IC50 [1] | IC50 [2] [µM] | IC50 [3] [µM] | IC50 [4] [µM] | inhibition [5] [%] | Ratio IC50 [6] | IC50 [7] [µM] | Structure (SMILES) | IC50 [8] [µM] | IC50 [9] [µM]
1 | > 387 | 0.259 | > 100 | > 1 | 55.5 | – | – | C=C1[C@H]2CC[C@H]3[C@]4(C)CCC[C@@](C)(C(=O)O)[C@H]4CC[C@]3(C2)[C@H]1O | – | –
2 | > 640 | 1.55 | > 1000 | 1.42 | 20.4 | 7 | 10 | C=C1C[C@@]23CC[C@@H]4[C@](C)(CO)CCC[C@@]4(C)[C@@H]2CC[C@H]1C3 | – | –
3 | 1400 | 0.357 | 500 | – | 82.4 | – | – | C=C1C[C@@]23CC[C@H]4[C@@](C)(CCC[C@@]4(C)C(=O)O)[C@@H]2CC[C@@H]1C3 [KAURENOIC ACID] | – | –
4 | – | > 1 | – | 0.407 | 18.2 | > 246 | > 100 | C=C1C[C@@]23CC[C@H]4[C@@](C)(CCC[C@@]4(C)NC(=O)NC45CC6CC(CC(C6)C4)C5)[C@@H]2CC[C@H]1C3 | – | –
5 | – | > 1 | – | 0.771 | 11.1 | > 130 | > 100 | C=C1[C@H]2C[C@H](OC(=S)SC)[C@H]3[C@]4(C)CCC[C@@](C)(C(=O)O)[C@H]4CC[C@]3(C2)[C@@H]1O | – | –
6 | – | > 1 | – | 0.331 | 25.9 | > 302 | > 100 | C=C1C[C@@]23CC[C@H]4[C@@](C)(CCC[C@@]4(C)NC(=O)Nc4ccc(F)cc4)[C@@H]2CC[C@H]1C3 | – | –
7 | – | – | – | – | – | – | – | C[C@@H]1CC(n2c(=O)[nH]c3ccccc32)C[C@@H](C)N1C(=O)c1cc(Cl)c(N)c(Cl)c1 (stereo not given in full) | 0.022 | 0.039
8 | – | > 1 | – | 0.266 | 52.2 | 6.2 | 1.6 | C=C1[C@H]2C[C@H](O)[C@H]3[C@]4(C)CCC[C@@](C)(NC(=O)Nc5cccc6ccccc56)[C@H]4CC[C@]3(C2)[C@@H]1O | – | –
9 | > 357 | 2.81 | > 1000 | 0.91 | – | > 1100 | > 1000 | C[C@@]1(CO)CCC[C@]2(C)[C@@H]1CC[C@@]13C[C@H](CC[C@H]12)[C@@](O)(CO)C3 | – | –
10 | – | > 1 | – | 0.404 | 20.8 | 1.7 | 0.7 | C=C1[C@H]2C[C@H](O)[C@H]3[C@]4(C)CCC[C@@](C)(NC(=O)NC56CC7CC(CC(C7)C5)C6)[C@H]4CC[C@]3(C2)[C@@H]1O | – | –
11 | – | > 1 | – | 0.249 | 7.92 | > 402 | > 100 | C=C1[C@H]2C[C@H](O)[C@H]3[C@]4(C)CCC[C@@](C)(NC(=O)Nc5ccc(F)cc5)[C@H]4CC[C@]3(C2)[C@@H]1O | – | –
12 | – | > 1 | – | 0.0094 | 24.4 | > 10600 | > 1000 | C=C1[C@H]2C[C@H](O)[C@H]3[C@]4(C)CCC[C@@](C)(NC(=O)Nc5ccccc5)[C@H]4CC[C@]3(C2)[C@@H]1O | – | –
13 | – | > 1 | – | 0.116 | 12.4 | 1970 | 229 | C=C1[C@H]2C[C@H](OC(C)=O)[C@H]3[C@]4(C)CCC[C@@](C)(C(=O)O)[C@H]4CC[C@]3(C2)[C@@H]1O | – | –
14 | – | > 1 | – | 0.165 | 16.3 | > 605 | > 100 | C=C1[C@H]2C[C@H](O)[C@H]3[C@]4(C)CCC[C@@](C)(NC(=O)NC5CCCCC5)[C@H]4CC[C@]3(C2)[C@@H]1O | – | –
15 | > 311 | 3.22 | > 1000 | 1.24 | – | > 809 | > 1000 | C[C@@]12CCC[C@@](C)(C(=O)O)[C@H]1CC[C@@]13C[C@H](CC[C@H]12)[C@@](O)(CO)C3 | – | –
